# V1aR counter = V1a receptor agonism, counter-screen for OXTR agonists; activation, % at 3 µM; P37288; CHO-V1R cells, Fluo-8 calcium fluorescence, agonist mode; 0% DMSO, 100% 3 nM vasopressin; AID 2797; 320,000 tested, 0.25% active;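 active = activation above the mean activation of all tested compounds plus 3 SD, per screening run, cut at about 20% in these data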;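 note: signal is peak over basal fluorescence ratio across a 100 second FLIPR read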
# OXTR potentiate = potentiators of human oxytocin receptor; P30559; CHO-OTR cells, Fluo-8 calcium fluorescence, potentiator mode; 0% = oxytocin EC15, 100% = EC100; activation, % at 3 µM; 320,000 tested, 0.061% active;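 active = activation above that plate's cutoff, the mean activation of tested compounds plus 3 SD, cut at about 6.6% in these data, passing the limit was not always enough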
#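 test system = CHO-OTR cells, human receptor | compound = single-point 3.0 µM | schedule = 6 min compound pre-incubation at room temperature, 100 s kinetic read | signal = Fluo-8 no-wash calcium dye fluorescence, excitation 470-495 nm, emission 515-575 nm | repeats = single well per compound, singlicate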
# OXTR agonist = agonists of human oxytocin receptor; P30559; CHO-OTR cells, Fluo-8 calcium fluorescence; normalized: DMSO 0%, oxytocin 100%; activation, % at 3 µM; 320,000 tested, 0.32% active;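 active = activation above the mean of all tested compounds plus 3 SD, cutoff set per screening run, cut at about 20% in these data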;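 note: peak over basal fluorescence ratio from a 100 s FLIPR kinetic read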
# zfTRPN1 agonist = agonists of zebrafish TRPN1 channel; HEK293 zebrafish TRPN1-YFP, Fluo-8 calcium fluorescence; 100% = response to 87 µM carbachol; activation, % at 3 µM; 220,000 tested, 0.18% active;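 active = activation above its plate's cutoff, the mean activation of test wells on that plate plus 3 SD, cut at about 19% in these data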
#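 Material: zebrafish TRPN1-YFP in HEK293 cells; Doses: single test compound dose, 3 µM nominal, 0.3% DMSO; Timing: dye loading 1 h at 37 °C, then 30 min room temperature; Technique: intracellular calcium fluorescence with Fluo-8; Benchmarks: high carbachol 87 µM, low DMSO alone.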
# TRPML3 ag = agonists of human TRPML3 channel. Q8TDD5. HEK293 TRPML3-YFP, Fluo-8 calcium fluorescence; 100% = the carbachol control signal. activation, % at 3 µM. 220,000 tested, 0.29% active. AID 1448;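 active = activation above its plate's cutoff, the mean activation of the plate's test wells plus 3 SD, cut at about 12% in these data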
# Target sequence (Q8TDD5 whole entry, looked up): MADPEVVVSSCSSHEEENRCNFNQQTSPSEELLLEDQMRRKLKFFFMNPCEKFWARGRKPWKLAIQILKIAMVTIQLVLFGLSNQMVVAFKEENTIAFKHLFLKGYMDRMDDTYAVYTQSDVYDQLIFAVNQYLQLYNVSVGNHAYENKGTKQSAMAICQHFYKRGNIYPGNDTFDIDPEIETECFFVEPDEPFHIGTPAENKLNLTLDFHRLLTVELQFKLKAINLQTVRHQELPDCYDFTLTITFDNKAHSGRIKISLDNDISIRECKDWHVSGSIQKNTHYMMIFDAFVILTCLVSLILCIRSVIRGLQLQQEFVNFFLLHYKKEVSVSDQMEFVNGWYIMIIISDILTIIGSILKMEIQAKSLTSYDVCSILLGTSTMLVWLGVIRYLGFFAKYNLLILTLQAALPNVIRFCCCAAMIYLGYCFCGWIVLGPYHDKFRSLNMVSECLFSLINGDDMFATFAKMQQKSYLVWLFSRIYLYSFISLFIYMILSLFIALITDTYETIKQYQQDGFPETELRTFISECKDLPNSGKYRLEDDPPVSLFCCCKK
#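 Test system – HEK293 line with stable expression of human TRPML3-YFP channel · Control set – carbachol 87 µM final as high control (100%), DMSO as low control (0%) · Signal – Fluo-8 calcium dye fluorescence, ex 470-495, em 515-575 nm · Incubation – 1-h 37 °C dye load, 5-s basal, 120-s post-compound reads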
# Hits are given with their value; - = inactive; . = no result shown. Shown are actives, neighbours in structure and some others; about 0.55% of the full set was active somewhere.
SMILES,V1aR counter,OXTR potentiate,OXTR agonist,zfTRPN1 agonist,TRPML3 ag
NC(=NCc1ccccc1)c1cccc([N+](=O)[O-])c1,-,-,-,.,.
CNS(=O)(=O)c1cc(N(C)S(=O)(=O)c2ccc(C)cc2)c(C)cc1C,-,-,-,-,-
COc1ccc(OC)c(/C=C2/Sc3ccccc3C2=O)c1,28,-,24,-,-
O=S(=O)(Nc1ccc(F)cc1)c1ccc(S(=O)(=O)N2CCOCC2)cc1,22,-,27,.,.
O=C1c2cccc3c(N4CCCCC4)ccc(c23)C(=O)N1c1cccc(O)c1,40,-,33,70,33
CCOc1ccc(NS(=O)(=O)c2ccc(C(=O)NCC(c3cccs3)N3CCOCC3)cc2)cc1 (centres undefined),26,-,26,.,.
CC[C@@H](C(=O)[C@@H](C)[C@@H](O)[C@H](C)CCc1ccc(C)c(O)c1C(=O)O)[C@H]1O[C@](CC)([C@H]2CC[C@](O)(CC)[C@H](C)O2)C[C@@H]1C,42,-,32,.,.
Cc1ccc(N=Nc2[nH]c3ccccc3c2O)cc1,22,-,32,-,-
Clc1ncccc1-c1nc2ccccc2s1,-,-,-,-,-
O=C1/C(=C\c2c(NCCOCCO)nc3ccccn3c2=O)SC(=S)N1Cc1ccco1,56,-,40,.,.
C=C(C)Cn1c(-c2ccncc2)n[nH]c1=S,-,-,-,-,-
C=CCN(CC=C)S(=O)(=O)c1ccc2nc(NC(=O)C(C)C)sc2c1,22,-,29,-,-
CC(C)c1ccc(N(CC(=O)NCC2CCCO2)C(=O)Cn2nnc(-c3cccs3)n2)cc1 (centres undefined),-,-,-,-,-
CCCC[C@@H]1C=C(C(=O)O)[C@H](c2ccc(Cl)cc2)N1S(=O)(=O)c1ccc(C)cc1,-,-,-,.,.
CC(=O)Nc1ccc(Sc2ncccc2C(=O)Nc2ccc(OC(F)(F)F)cc2)cn1,67,-,71,48,31
O=c1ccc(-c2ccc(S(=O)(=O)Nc3cccc([N+](=O)[O-])c3)s2)n[nH]1,-,-,-,.,.
Oc1c(C=Nc2cccc3cccnc23)sc2ccccc12,65,-,48,-,-
Cn1ncc(Cl)c1C(=O)NC1CCCC1,-,-,-,.,.
O=C(Nc1nnc(-c2ccccc2Cl)o1)c1nc2ccccc2s1,58,-,50,89,95
Cc1cc(C)c(OCC(=O)Nc2ccccc2N2CCOCC2)c(C)c1,-,-,-,24,15
COc1ccc(C(=O)NNC(=S)NC(=O)c2ccc(OC)cc2)cc1,28,-,43,.,.
CCOc1ccc(NC(=O)CN(C)C(=O)c2cccnc2Sc2ccc(C)c(C)c2)cc1OCC,-,-,-,.,.
COc1ccc(C(=O)NNC(=S)NC(=O)c2ccc(F)cc2)cc1Br,76,-,68,.,.
Cc1cc(C)c(S(=O)(=O)c2ccccc2C)c(SCC(C)C)n1,-,-,-,-,-
N#Cc1c(Cl)nsc1NC(=O)c1ccccc1,-,-,-,30,21
SMILES,V1aR counter,OXTR potentiate,OXTR agonist,zfTRPN1 agonist,TRPML3 ag
C[C@H](CO)N1C[C@H](C)[C@@H](CN(C)S(=O)(=O)c2ccc(F)cc2)Oc2c(NS(=O)(=O)c3ccccc3)cccc2C1=O,-,-,-,.,.
CCOC(=O)C1=NN(C(=O)c2cccc(Br)c2)C(O)(C(C)(C)C)C1 (centres undefined),-,-,20,-,-
O=C(O)C(CCCCNS(=O)(=O)c1ccc(F)cc1)NS(=O)(=O)c1ccc(F)cc1 (centres undefined),-,-,-,.,.
Cc1cc(C)nc(NS(=O)(=O)c2ccc(NC(=O)C3(c4ccc([N+](=O)[O-])cc4)CCCC3)cc2)n1,22,-,22,-,-
CCOC(=O)CSC1=NC(=O)/C(=C/c2ccc(OC)cc2)S1,-,-,-,-,-
Cc1cccc(Cn2c(NCCO)nc3c2c(=O)n(C)c(=O)n3C)c1,-,-,-,-,-
CN(C)c1ccc(/C=C(\C#N)C(=O)c2ccccc2)cc1,53,-,80,58,38
COc1ccc2nc(NC(=O)CSc3nc(SC)ns3)sc2c1,-,-,-,-,-
CCC(NC(=O)Nc1nnc(C(F)(F)F)s1)(C(F)(F)F)C(F)(F)F,-,-,-,26,23
O=C1c2ccccc2C(=O)N1Cc1ccc2c(c1)OCO2,-,-,-,-,-

# Screening data from PubChem.
